Bioassay records as filed in PubChem.
A selection: hits, their analogues and other compounds. The true share with any hit is near 27%.
CYP2C9 act = human CYP2C9 activators, primary screen, biochemical, luminescence. Cytochrome P450 2C9 (Homo sapiens), P11712. recombinant CYP2C9, luciferin-H conversion; hits give high values; factor 1 = untreated enzyme, 0 = blocked. activation factor at 5 µM. 96,000 compounds, 1.4% hits;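 active = activation factor of 2 or more for CYP2C9 at a 5 µM dose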;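 note: 0 = sulfaphenazole-blocked wells and 1 = vehicle-only wells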
CYP2C9 inhib = blockers of cytochrome P450 2C9 activity – biochemical, luminescence, ADME assay, primary screen; CYP2C9 Supersomes, luciferin-H conversion; inhibition, % at 5 µM; 96,000 compounds, 20% hits; AID 777, 2007;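 active = blocking of liver enzyme CYP2C9 beyond about 50% at 5 µM, limit read from the data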
Cav3 T inh = Cav3.2 calcium influx blockers – cell-based, Fluo-4 calcium fluorescence, FDSS, MLSMR library, primary screen; Voltage-dependent T-type calcium channel subunit alpha-1H (Homo sapiens), O95180; Cav3.2-expressing cells; hits give low values; B-score at 10 µM; 100,000 compounds, 4% hits;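 active = single-dose well whose peak fluorescence ratio is a statistical outlier from its plate by either plate-standardised score or position-corrected B-score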
CYP2C19 activ = human CYP2C19 activators, primary screen, biochemical, luminescence; 96,000 tested, under 10 active; Cytochrome P450 2C19 (Homo sapiens), P33261; activation factor at 5 µM; recombinant CYP2C19, luciferin-H EGE luminescence; hits give high values; 0 = fully inhibited enzyme, 1 = untreated enzyme;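 active = activation factor of at least 2 at 5 µM in the primary screen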;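 note: 0 = wells with 2.5 mM tranylcypromine and 1 = vehicle-only wells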
Target sequence (P33261 whole entry, looked up): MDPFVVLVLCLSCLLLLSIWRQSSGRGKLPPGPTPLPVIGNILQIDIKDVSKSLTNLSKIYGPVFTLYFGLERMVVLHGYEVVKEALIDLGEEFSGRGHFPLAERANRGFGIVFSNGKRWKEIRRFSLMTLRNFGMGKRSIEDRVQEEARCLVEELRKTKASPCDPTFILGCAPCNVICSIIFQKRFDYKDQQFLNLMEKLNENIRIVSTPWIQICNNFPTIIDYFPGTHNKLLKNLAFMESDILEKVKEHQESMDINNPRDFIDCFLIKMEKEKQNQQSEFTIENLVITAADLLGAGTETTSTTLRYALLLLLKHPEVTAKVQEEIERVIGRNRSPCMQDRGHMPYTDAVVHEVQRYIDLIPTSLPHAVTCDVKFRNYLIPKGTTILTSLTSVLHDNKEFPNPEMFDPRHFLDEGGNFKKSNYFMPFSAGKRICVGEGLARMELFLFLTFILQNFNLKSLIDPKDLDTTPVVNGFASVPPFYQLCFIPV
Rev-RRE block = HIV-1 Rev-RRE binding inhibitors, primary screen, biochemical, FRET, protein-RNA interaction | P05866 | Rev peptide-RRE RNA binding | inhibition, % at 8 µM | 97,000 compounds, 0.79% hits;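 active = inhibition above the screen-wide mean plus 3 SD, cut at about 35% in these data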;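 note: 0% = median DMSO wells and 100% = median Neomycin B control wells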
Target sequence (P05866 whole entry, looked up): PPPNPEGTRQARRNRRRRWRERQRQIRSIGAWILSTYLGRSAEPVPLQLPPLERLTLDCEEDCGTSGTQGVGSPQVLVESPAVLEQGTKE
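Assay system: Labelled RRE RNA duplex and labelled Rev peptide | Times: 5 min preincubation and 15 min binding, 25 °C | Detection: FRET, ex 480 nm, em 540 and 671 nm | Evaluation: % inhibition of FRET ratio versus controls | Benchmarks: DMSO wells as 0% and neomycin B wells as 100% inhibition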
CYP2C19 inhib = blockers of cytochrome P450 2C19 activity – biochemical, luminescence, ADME assay, primary screen; CYP2C19 Supersomes, luciferin-H EGE luminescence, 30 min; inhibition, % at 5 µM; 96,000 compounds, 21% hits; AID 778, 2007;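 active = CYP2C19 inhibition above a set limit at 5 µM in the primary screen, cut at about 50% in these data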;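 note: plate controls were negative control wells for no effect and 2.5 mM tranylcypromine positive control for full effect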
* hit, by the source's call; / = no result given; [ ] = remark or other dose.

SMILES | CYP2C9 act | CYP2C9 inhib | Cav3 T inh | CYP2C19 activ | Rev-RRE block | CYP2C19 inhib
COc1cccc(-c2nnc(SCC(=O)N3CCCC3=O)n2-c2ccccc2)c1 | 0.7 | 34 | 0.58 | 0.6 | / | 43
CCOC(=O)N1CCC(NC(=O)c2cn(-c3ccc(OC)cc3)c(=O)c3ccccc23)CC1 | 0.1 | 90* | 0.85 | 0.1 | 2 | 91*
O=C(NCC1CCCO1)c1cc(-c2ccncc2)nc2ccc(S(=O)(=O)N3CCOCC3)cc12 (stereo not given) | 0.3 | 70* | 0.14 | 0.3 | 4 | 72*
Cc1cccc(-c2cc(C(=O)Nc3sc(C)c(C)c3C(N)=O)c3ccccc3n2)c1 | 0.3 | 69* | / | 1 | 1 | 0
CCOc1cccc(C2C(C#N)=C(N)Oc3cc(C)oc(=O)c32)c1OCC (stereo not given) | 0.1 | 90* | -0.15 | 0.8 | 4 | 21
Cc1cc(C)c(C(=O)CSc2nnc(-c3cccnc3)n2C)c(C)c1 | 1 | 2 | 0.0053 | 1 | -2 | 4
CCn1c(SCC(=O)N2CCN(c3ccc(F)cc3)CC2)nc2ccccc2c1=O | 0.4 | 59* | 0.93 | 0.4 | 2 | 63*
O=C(NCCc1ccc(Cl)cc1)C1CCN(S(=O)(=O)N2CCCCC2)CC1 | 0.5 | 51* | -0.007 | 0.7 | 5 | 31
O=C(Cn1c(=O)oc2cc(S(=O)(=O)N3CCCC3)ccc21)Nc1cccc(C(F)(F)F)c1 | 0.7 | 31 | -0.25 | 1.1 | 6 | -5
CCc1nn(-c2cc(Cl)ccc2OC)c2c1C(=O)CCC2 | 0.8 | 16 | -1.6 | 0.7 | 2 | 34
c1ccc(CSc2ncnc3c2cnn3Cc2ccccc2)cc1 | 0.8 | 19 | -0.4 | 0.9 | 19 | 12
Cc1ccc(C)c(C(=O)Cn2ncc(Cl)c(Cl)c2=O)c1 | 2.1* | -106 | 3.2 | 0.8 | -6 | 17
Cc1ccnc(NC(=O)CCC(=O)N(CC(=O)NC(C)(C)C)C2CCCC2)c1 | 1.1 | -9 | -0.014 | 1.1 | 5 | -11
COc1ccc2c(c1OC)C(=O)OC2C1c2c(cc3c(c2OC)OCO3)CCN1C (stereo not given) | 0.1 | 89* | -1.1 | 0.1 | / | 89*
N#Cc1cc(Cl)c(N2CCOCC2)cc1C#N | 1 | 4 | 0.57 | 1 | 3 | 1
CCOc1ccc(-c2noc(CCC(N)=O)n2)cc1OCC | 1.1 | -10 | 0.011 | 1.1 | / | -11
COc1ccc(Nc2ccc3nnc(-c4ccc(Br)cc4)n3n2)cc1 | 0.7 | 34 | -0.097 | 1.2 | 6 | -15
O=C(c1cnn2c(C(F)(F)F)cc(-c3ccc4c(c3)OCO4)nc12)N1CCCC1 | 0.7 | 31 | / | 0.9 | 5 | 13
O=C(Nc1cc(C(F)(F)F)ccc1N1CCOCC1)c1ccc[n+]([O-])c1 | 1 | 4 | 0.12 | 1 | 12 | 3
N#Cc1nc(COc2ccccc2F)oc1NCCCn1ccnc1 | 0.1 | 90* | -2.6 | 0 | 10 | 97*
O=C(c1cccnc1Nc1ccc2c(c1)CCC2)N1CCOCC1 | 0.9 | 5 | 0.56 | 0.3 | 8 | 70*
Cc1cc(C)cc(NC(=O)C2CCCN2C(=O)Oc2ccccc2)c1 (stereo not given) | 0.3 | 67* | -0.19 | 0.3 | 5 | 66*
Cc1cccc(NC(=O)CN(C)S(=O)(=O)c2ccccc2)n1 | 0.8 | 23 | 0.58 | 0.8 | 0 | 19
N#CC(C#N)=c1ccc2c(c1)NC1(CCCCC1)N=2 | 0.4 | 56* | 0.86 | 0.7 | -80 | 30
O=C(OC(C(=O)NCc1cccs1)c1ccccn1)c1cccs1 (stereo not given) | 0.8 | 23 | 0.031 | 0.4 | 3 | 59*
SMILES | CYP2C9 act | CYP2C9 inhib | Cav3 T inh | CYP2C19 activ | Rev-RRE block | CYP2C19 inhib
Cc1nc2nc(-c3ccco3)[nH]n2c(=O)c1C | 0.9 | 12 | 0.059 | 1 | 1 | -2
CCc1ccc(N(C)S(=O)(=O)c2ccc3[nH]cc(C(=O)NCCN4CCOCC4)c(=O)c3c2)cc1 | 0.4 | 60* | 0.72 | 0.8 | 5 | 24
Cc1cc(C)c(C(=O)COc2cccnc2[N+](=O)[O-])cc1C | 0.8 | 17 | -1.7 | 0.4 | 12 | 63*
Cc1ccc(C(=O)CSc2nc3cc(S(=O)(=O)N4CCOCC4)ccc3o2)cc1 | 0.2 | 82* | -1.8 | 0.9 | / | 11
COc1ccc(S(=O)(=O)/N=C2/NC(=O)/C(=C\c3cc(OC)c(OC)cc3[N+](=O)[O-])S2)cc1 | 0 | 100* | -1.5 | 0.9 | 10 | 14
COC(=O)c1nnn(CC(=O)Nc2cccc(OC)c2)c1C(=O)OC | 0.4 | 63* | 0.23 | 0.6 | 9 | 37
Cc1ccc(NC(=O)CSc2n[nH]c(-c3ccncc3)n2)cc1C | 0 | 97* | 0.31 | 0.4 | / | 63*
CC(=O)N1CCN(Cc2nc3cc(NC(=O)c4ccccc4C)ccc3n2C)CC1 | 1 | 3 | 0.78 | 0.9 | -2 | 7
O=C(COc1ncnc2ccccc12)NCCC1=CCCCC1 | 0.7 | 27 | -0.98 | 0.5 | / | 54*
COc1cccc(OCCSc2nc(N)cc(N)n2)c1 | 1.3 | -28 | -0.99 | 0.8 | 9 | 24
c1ccc(C(Cc2nc(-c3ccncc3)no2)c2ccccc2)cc1 | 0.1 | 90* | / | 0 | 2 | 98*
COC(=O)c1cccc(-n2nnnc2SCC(=O)Nc2cc(C)on2)c1 | 0.5 | 52* | -0.3 | 0.5 | 10 | 51*
Cc1onc(-c2ccccc2Cl)c1-c1nc(-c2ccncc2)no1 | 0.1 | 88* | -0.16 | 0 | 9 | 99*
CCCC(C)C(=O)Nc1nnc(C)s1 (stereo not given) | 1.2 | -18 | 0.064 | 1 | 7 | -1
O=C(CN1C(=O)NC2(CCCCCCC2)C1=O)NC(=O)NCc1ccco1 | 0.9 | 9 | -0.39 | 0.9 | 1 | 9
CC1=C(C(=O)Nc2ccccc2)C(c2sccc2C)n2nnnc2N1 (stereo not given) | 1 | 2 | -1.5 | 0.8 | 10 | 21
COC(=O)c1ccc(CSc2nnc3c(Cl)cc(Cl)cn23)o1 | 1 | 3 | -1.2 | 0.2 | 2 | 82*
CC1(C)CNC(=O)c2sc(N3CCCCC3)nc2C1 | 1 | -1 | 0.2 | 0.9 | -9 | 6
CN1c2ccccc2C(O)=C(C(=S)Nc2ccccc2)S1(=O)=O | 0.2 | 82* | -0.43 | 1 | 6 | 1
Cc1[nH]c(=O)cc2ccccc12 | 1.1 | -12 | 0.74 | 1 | -1 | 5
CCOc1ccc(OCCN2C(=O)NC3(CCCc4ccccc43)C2=O)cc1 (stereo not given) | 0.6 | 45 | -1.7 | 0.8 | 3 | 18
CC1C(=O)O[C@@H]2C[C@@H](C)[C@@H]3CCC(=O)[C@@]3(C)[C@@H](O)[C@H]12 (stereo not given in full) | / | / | 0.16 | / | / | /
